Experimental data: PubChem BioAssay
Results filed as inconclusive are left out.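 Rule for the calls, unless noted: active = viability increase at or above a cutoff of the median across tested compounds plus 3 SD (cut at about 8.5% in these data, passing the limit was not always enough); inconclusive = some gains above the cutoff, reason not given; inactive = the rest.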

Tests used:
[1] = S. cerevisiae growth inhibition in permissive medium (OD615), pilot counter-assay for S. cerevisiae lifespan shortening project, permissive growth control (AID 705;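 active = growth inhibition above 25% in both replicates, a cutoff set 3 SD above the mean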); conditions: OD615, 24 h, at 10 µM, active compounds read high
Method in brief: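 System: Engineered DeaD yeast | Buffer or medium: SC raffinose/galactose permissive medium | Incubation: Cells pre-grown 4 h, then 24 h compound exposure, 30 °C humidified | Measured by: Absorbance (optical density) at 615 nm | Read-out: Reduction in yeast growth (OD615)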

[2] = S. cerevisiae growth inhibition in restrictive medium, OD615, pilot screen, restrictive growth control, yeast lifespan reduction project (AID 706;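 active = growth inhibition above a set limit, 3 SD over mean compound inhibition, in both replicates, cut at about 43% in these data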;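 note: modified DeaD lifespan yeast strain shifted to restrictive glucose medium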); conditions: OD615, 48 h, at 10 µM, active compounds read high
Method in brief: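 Material: modified S. cerevisiae; Medium: glucose-based CSMM-D restrictive medium; Compound dosing: one concentration, 10 µM final, 0.25% DMSO; Incubation: 48 h compound exposure at 30 °C; Measured by: OD615.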

[3] = doxorubicin toxicity protection in MRP-1 cells – H69AR cells, CellTiter-Glo, duplicate, MRP-1 activator project, pilot screen (AID 807); conditions: H69AR viability with doxorubicin, CellTiter-Glo luminescence; at 10 µM; active compounds read high;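 note: compound pretreatment 18-22 h then 72 h combined with doxorubicin; 0% = doxorubicin alone and 100% = vehicle without doxorubicin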
[4] = viability of HCT116 without oncogenic beta-catenin – human colon tumor cells, pilot screen (AID 823;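 active = cell viability at or below a set limit in both duplicate runs, the limit being the all-compound median minus 4 SD, cut at about 23% in these data, passing the limit was not always enough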;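 note: 0% = wells killed by 20 µM Hyamine and 100% = untreated DMSO cell wells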); conditions: HCT116 beta-catenin knockout viability, CellTiter-Glo, 60 h; at 10 µM; active compounds read low
[5] = viability of PTEN-null HCT116 cells – cell-based, HCT116 clonal line, CellTiter-Glo, pilot screen (AID 824;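 active = viability at or below 27.92% in each of two runs, the all-compound median minus 4 SD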;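 note: 0% = 20 µM Hyamine control and 100% = vehicle cell control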); conditions: HCT116 PTEN-deleted viability, 60 h, at 10 µM, active compounds read low
[6] = RAM pathway blockade in budding yeast – dse1pr::URA3 reporter, 5-FOA selection, pilot screen (AID 869;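 active = inhibition over a set limit, the all-compound mean plus 3 SD, in both replicate runs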;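 note: 0% = DMSO wells with no growth and 100% = 10 µM 1-NA-PP1 with full growth; RAM network block rescues cells from 5-FOA so hits raise OD615 growth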); conditions: S. cerevisiae dse1pr::URA3 5-FOA growth, OD615, 2 d; at 10 µM; active compounds read high; strain carries analog-sensitive mutant Cbk1 kinase
[7] = RAM signaling pathway blockade in yeast – S. cerevisiae, Pdr1DBD-CYC8 efflux-inhibited sensitized strain, primary screen (AID 1298;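 active = RAM network inhibition above 8.4% in each of two replicates, 3 SD over the compound average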;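 note: 0% = DMSO untreated cells without growth and 100% = 10 µM 1-NA-PP1 full growth; higher means more yeast growth rescued from 5-FOA killing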); conditions: S. cerevisiae cbk1-as DSE1-URA3 strain, 5-FOA growth OD615, 2 d; at 50 µM; active compounds read high

Cc1cccc(C2CC(c3ccc(F)cc3)Nc3nc(N)nn32)c1 (configuration not stated)
inactive: growth inhibition [1] -1.75% | growth inhibition [2] 18.4% | viability increase [3] 0.42% | viability [4] 92.3% | viability [5] 77.1% | inhibition [6] 0.09% | RAM network inhibition [7] 0.31%

CN1C[N+]([O-])=C(c2ccccc2)C1(C)C
inactive: growth inhibition [1] -1.95% | growth inhibition [2] -8.32% | viability increase [3] -2.64% | viability [4] 98.7% | viability [5] 91.2% | inhibition [6] 0.69% | RAM network inhibition [7] 1.81%

Cc1c(NC(=O)c2ccc(F)cc2)c(=O)n(-c2ccccc2)n1C
inactive: growth inhibition [1] -15.9% | growth inhibition [2] -7.79% | viability increase [3] -2.08% | viability [4] 106% | viability [5] 96.6% | inhibition [6] 1.34% | RAM network inhibition [7] 1.21%

COc1ccc(N2CCN(C(=O)C(Cc3ccccc3)n3cccc3)CC2)cc1 (configuration not stated)
inactive: growth inhibition [1] -14.4% | growth inhibition [2] -6.94% | viability increase [3] -2.94% | viability [4] 84.9% | viability [5] 82.6% | inhibition [6] 1.7% | RAM network inhibition [7] 6.88%

COc1cc(CN2CCN(c3cccc(C)c3C)CC2)cc(Br)c1O
inactive: growth inhibition [1] -4.04% | growth inhibition [2] 0.7% | viability increase [3] -2.57% | viability [4] 80.7% | viability [5] 86.6% | inhibition [6] -0.235% | RAM network inhibition [7] 1.51%

COc1ccccc1CNC(=O)C1COc2ccccc2O1 (configuration not stated)
inactive: growth inhibition [1] -13.9% | growth inhibition [2] -2.38% | viability increase [3] 0.65% | viability [4] 98.8% | viability [5] 88.5% | inhibition [6] 2.73% | RAM network inhibition [7] 2.77%

CC(=O)NC(CCS(C)(=O)=O)C(=O)Nc1cc(C)ccc1C (configuration not stated)
inactive: growth inhibition [1] -10.6% | growth inhibition [2] -20% | viability increase [3] 0.57% | viability [4] 98.5% | viability [5] 94.3% | inhibition [6] 2.23% | RAM network inhibition [7] 3.07%

c1ccc2c(c1)[nH]c1nc3nncn3nc12
inactive: growth inhibition [1] -7.18% | growth inhibition [2] -14.9% | viability increase [3] -1.07% | viability [4] 94% | viability [5] 93% | inhibition [6] 1.29% | RAM network inhibition [7] 7.04%

COc1ccc(-c2cn3c(C)c(C(=O)N4CCN(c5ccccc5)CC4)sc3n2)cc1
inactive: growth inhibition [1] -0.58% | growth inhibition [2] -13.6% | viability increase [3] -1.3% | viability [4] 101% | viability [5] 95.6% | inhibition [6] 1.88% | RAM network inhibition [7] 0.88%

Cc1ccc(-c2nc(C#N)c(NCCN3CCCCC3)o2)cc1
inactive: growth inhibition [1] 12.4% | growth inhibition [2] -1.35% | viability increase [3] -3.34% | viability [4] 92.5% | viability [5] 92.5% | inhibition [6] 1.4% | RAM network inhibition [7] -1.13%

O=C(Nc1ccc2c(c1)OCO2)c1ccncc1
inactive: growth inhibition [1] -10.6% | growth inhibition [2] 0.215% | viability increase [3] -0.85% | viability [4] 87.9% | viability [5] 90.1% | inhibition [6] 0.205% | RAM network inhibition [7] 3.42%

Cn1nc(-c2ccc(Cl)cc2)c2cc(C(=O)N3CCCC3)sc21
inactive: growth inhibition [1] -8.92% | growth inhibition [2] -9.39% | viability increase [3] -2.97% | viability [4] 96.9% | viability [5] 85.7% | inhibition [6] 1.97% | RAM network inhibition [7] 3.39%

O=C(Nc1nc2c(s1)CCCC2)c1ccc(Br)o1
inactive: growth inhibition [1] 6.52% | growth inhibition [2] -10.8% | viability increase [3] -4.11% | viability [4] 62.4% | viability [5] 64.6% | inhibition [6] 1.8% | RAM network inhibition [7] 4.86%

O=C1c2ccccc2C(=O)N1CCCCN(C(=O)c1ccco1)c1ccc(Cl)cc1
inactive: growth inhibition [1] -1.78% | growth inhibition [2] -17.5% | viability increase [3] -2.82% | viability [4] 102% | viability [5] 91.1% | inhibition [6] 2.79% | RAM network inhibition [7] 5.33%

CN=C(NC)SC1CC(=O)N(c2ccccc2)C1=O (configuration not stated)
inactive: growth inhibition [1] -8.98% | growth inhibition [2] -4.91% | viability increase [3] 1.47% | viability [4] 109% | viability [5] 101% | inhibition [6] 0.305% | RAM network inhibition [7] 1.02%

COC(=O)C1=C(C)NC(=O)CC1c1cc2c(cc1Br)OCO2 (configuration not stated)
inactive: growth inhibition [1] 4.83% | growth inhibition [2] 7.57% | viability increase [3] -1.64% | viability [4] 106% | viability [5] 94.7% | inhibition [6] 1.42% | RAM network inhibition [7] 5.87%

COc1ccc(OC)c(CN2C(=O)c3ccccc3C2C(=O)NCc2cccnc2)c1 (configuration not stated)
inactive: growth inhibition [1] -6.83% | growth inhibition [2] 2.58% | viability increase [3] 0.05% | viability [4] 106% | viability [5] 97.6% | inhibition [6] 0.155% | RAM network inhibition [7] 4.09%

COc1ccc(C(C#N)(CCC#N)CCC#N)cc1OC
inactive: growth inhibition [1] -14.5% | growth inhibition [2] -4.89% | viability increase [3] -1.32% | viability [4] 99.7% | viability [5] 105% | inhibition [6] 1.13% | RAM network inhibition [7] 3.89%

c1ccc(Sc2nc(N3CCCCC3)nc(N3CCCCC3)n2)nc1
inactive: growth inhibition [1] 4.63% | growth inhibition [2] -1.59% | viability increase [3] 0.32% | viability [4] 89.3% | viability [5] 86.5% | inhibition [6] 0.735% | RAM network inhibition [7] 4.97%

COc1ccc(C2CC3CC(c4ccccc4)N2O3)cc1 (configuration not stated)
inactive: growth inhibition [1] -3.88% | growth inhibition [2] -2.38% | viability increase [3] -1.22% | viability [4] 89.3% | viability [5] 93.5% | inhibition [6] 2.11% | RAM network inhibition [7] 4.21%

Cc1cccc(NC(=O)CC2SC(=NC3CCCCC3)NC2=O)c1 (configuration not stated)
inactive: growth inhibition [1] -5.5% | growth inhibition [2] -21.6% | viability increase [3] 0.92% | viability [4] 99.2% | viability [5] 94.9% | inhibition [6] 0.415% | RAM network inhibition [7] 4.77%

Cn1c(=O)oc2cc(S(=O)(=O)NCCCN3CCCC3=O)ccc21
inactive: growth inhibition [1] -7.4% | growth inhibition [2] -6.43% | viability increase [3] -2.65% | viability [4] 99% | viability [5] 98.7% | inhibition [6] 0.615% | RAM network inhibition [7] 0.74%

c1nc(N2CCCCC2)c2[nH]cnc2n1
inactive: growth inhibition [1] -2.33% | growth inhibition [2] -9.23% | viability increase [3] -5.39% | viability [4] 113% | viability [5] 102% | inhibition [6] 1.4% | RAM network inhibition [7] 2.24%

O=C1C2C3c4ccccc4C(c4ccccc43)C2C(=O)N1Cc1ccco1 (configuration not stated)
inactive: growth inhibition [1] -2.21% | growth inhibition [2] 5.63% | viability increase [3] -3.21% | viability [4] 97% | viability [5] 93.4% | inhibition [6] 0% | RAM network inhibition [7] 4.51%

Cn1c(NC(=O)CCc2ccccc2)cc(=O)n(C)c1=O
inactive: growth inhibition [1] -8.68% | growth inhibition [2] -8.72% | viability increase [3] -3.77% | viability [4] 102% | viability [5] 96.9% | inhibition [6] 0.855% | RAM network inhibition [7] -0.05%

COc1cccc(-c2nc(CS(=O)CC(=O)NC3CCCC3)c(C)o2)c1 (configuration not stated)
inactive: growth inhibition [1] -7.39% | growth inhibition [2] 1.47% | viability increase [3] -2.4% | viability [4] 90.3% | viability [5] 95.6% | inhibition [6] 1.09% | RAM network inhibition [7] 1.25%

O=C(NCCN1CCN(C(=O)Nc2ccccc2)CC1)Nc1ccccc1
inactive: growth inhibition [1] -18.1% | growth inhibition [2] -32.9% | viability increase [3] -0.62% | viability [4] 107% | viability [5] 94.8% | inhibition [6] 1.63% | RAM network inhibition [7] 3%

CN(C)CCNC(=O)c1ccc(CS(=O)(=O)c2c(Cl)cccc2Cl)o1
inactive: growth inhibition [1] -2.3% | growth inhibition [2] -9.77% | viability increase [3] -1.24% | viability [4] 99.2% | viability [5] 97.6% | inhibition [6] 2.96% | RAM network inhibition [7] -1.13%

COCCCNC(=O)CN(c1ccc(Cl)c(Cl)c1)S(C)(=O)=O
inactive: growth inhibition [1] 0.93% | growth inhibition [2] -7.01% | viability increase [3] -1.44% | viability [4] 99.4% | viability [5] 101% | inhibition [6] 0.96% | RAM network inhibition [7] -0.77%

COc1ccc(CSc2nnnn2Cc2ccccc2)cc1OC
inactive: growth inhibition [1] 0.115% | growth inhibition [2] 1.64% | viability increase [3] -0.65% | viability [4] 87.3% | viability [5] 84.4% | inhibition [6] 0.785% | RAM network inhibition [7] 1.87%

CCCCOC(=O)C(C)Oc1ccc(=O)n(-c2ccccc2)n1 (configuration not stated)
inactive: growth inhibition [1] -4.39% | growth inhibition [2] -6.44% | viability increase [3] -1.41% | viability [4] 98% | viability [5] 88.4% | inhibition [6] 1.26% | RAM network inhibition [7] 2.76%

O=S(=O)(NCCSc1nc2ccccc2o1)c1ccccc1
inactive: growth inhibition [1] -8% | growth inhibition [2] -2.81% | viability increase [3] -1.25% | viability [4] 94.4% | viability [5] 89% | inhibition [6] -0.55% | RAM network inhibition [7] 6.51%

CCOc1ccccc1N(CC)C(=O)Cn1ncc2c(=O)oc3ccccc3c21
inactive: growth inhibition [1] -11.6% | growth inhibition [2] -7.42% | viability increase [3] -1.85% | viability [4] 95.7% | viability [5] 96.2% | inhibition [6] -0.255% | RAM network inhibition [7] 4.3%

Brc1ccc(-c2nnc3sc(CNC4CCCC4)cn23)cc1
inactive: growth inhibition [1] 0.69% | growth inhibition [2] 24.3% | viability increase [3] 0.19% | viability [4] 106% | viability [5] 107% | inhibition [6] 1.58% | RAM network inhibition [7] 2.6%

CCc1c(C)sc(NC(=O)c2cc(C)no2)c1C#N
inactive: growth inhibition [1] 1.33% | growth inhibition [2] 8.59% | viability increase [3] -0.5% | viability [4] 99% | viability [5] 93.4% | inhibition [6] 1.31% | RAM network inhibition [7] 6.13%

O=C(c1ccccc1)c1cccc(NC(=O)c2ccco2)c1
inactive: growth inhibition [1] -8.52% | growth inhibition [2] -5.33% | viability increase [3] -3.35% | viability [4] 92.5% | viability [5] 96.3% | inhibition [6] -0.895% | RAM network inhibition [7] -0.72%
